# Screens (PubChem)
# The list is not random: actives were taken first. Their share in the collection is about 4.5%.
# CHOP inh = CHOP inhibition in unfolded protein response | CHO-K1 CHOP-promoter luciferase, tunicamycin-induced, 15-18 h | inhibition, % at 10 µM | actives 3.8% (n = 220,000) | AID 2732;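 active means compounds that reduced the stress-induced luciferase reporter signal by more than about 70% of percent inhibition, limit read from the data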;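 further: 0% = tunicamycin plus vehicle and 100% = wells without tunicamycin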
# HCV NS3 hel inh = blocks Hepatitis C virus NS3 helicase unwinding; actives 0.56% (n = 290,000); AID 1800; inhibition, % at 10.9 µM; NS3 helicase DNA unwinding, Cy5 molecular beacon fluorescence;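 active means inhibition above the mean of all tested compounds plus 3 SD, set per campaign, cut at about 35% in these data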;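 further: 0% = DMSO wells and 100% = thioflavine S control wells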
#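 Assay system: hepatitis C virus NS3 helicase domain fragment enzyme. Also added: annealed dual-labelled DNA beacon duplex, ATP-started. Timing: 1 h reaction at 25 °C, ATP-initiated. Technique: Cy5 fluorescence at 0 and 60 min, beacon hairpin quenching. Evaluation: % inhibition of unwinding. Replication: one well per compound.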
# CHOP UPR activ = activators of apoptotic arm of unfolded protein response (CHOP) | CHO-CHOP luciferase reporter, UPR activation, luminescence; percent of tunicamycin response over DMSO baseline | activation, % at 10 µM | actives 0.34% (n = 330,000);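 active means at 10 µM dose, activation of 40% or more, normalized to positive control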;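 further: 100% = tunicamycin at 10 µg/mL and 0% = DMSO alone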
#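 Material: CHO-CHOP cells, stable luciferase reporter of PERK-eIF2a-CHOP signalling; quantity: 500 reporter cells seeded per well; buffer or medium: F12 medium containing 10% fetal bovine serum; compound: one dose, 10 µM in 0.5% DMSO; incubation: 6 h compound treatment, 37 °C; measured by: Steady-Glo luciferase luminescence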
# XBP1 UPR activ = activators of adaptive arm of unfolded protein response (XBP1); activation, % at 20 µM; CHO-XBP1 luciferase reporter, IRE1-XBP1 UPR activation, luminescence; percent of tunicamycin response, DMSO as zero; actives 0.33% (n = 330,000);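 active means versus positive control, 20 µM dose yields 30% or more activation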;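 further: 100% = tunicamycin at 10 µg/mL and 0% = DMSO only wells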
#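 Assay system: CHO-XBP1 luciferase reporter cells; Schedule: 6 h treatment, 37 °C; Detection: glow luminescence from Steady-Glo reagent; Benchmarks: high control tunicamycin 10 µg/mL final, low control DMSO vehicle only.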
# p97 inhibitor = blocks human p97 ATPase activity. P55072. recombinant p97 ATPase, Kinase-Glo ATP luminescence, 3 h. inhibition, % at 8 µM. actives 0.42% (n = 220,000); in the data active means inhibition above about 15%;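 further: 0% = DMSO vehicle and 100% = wells lacking enzyme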
# Target sequence (P55072 whole entry, looked up): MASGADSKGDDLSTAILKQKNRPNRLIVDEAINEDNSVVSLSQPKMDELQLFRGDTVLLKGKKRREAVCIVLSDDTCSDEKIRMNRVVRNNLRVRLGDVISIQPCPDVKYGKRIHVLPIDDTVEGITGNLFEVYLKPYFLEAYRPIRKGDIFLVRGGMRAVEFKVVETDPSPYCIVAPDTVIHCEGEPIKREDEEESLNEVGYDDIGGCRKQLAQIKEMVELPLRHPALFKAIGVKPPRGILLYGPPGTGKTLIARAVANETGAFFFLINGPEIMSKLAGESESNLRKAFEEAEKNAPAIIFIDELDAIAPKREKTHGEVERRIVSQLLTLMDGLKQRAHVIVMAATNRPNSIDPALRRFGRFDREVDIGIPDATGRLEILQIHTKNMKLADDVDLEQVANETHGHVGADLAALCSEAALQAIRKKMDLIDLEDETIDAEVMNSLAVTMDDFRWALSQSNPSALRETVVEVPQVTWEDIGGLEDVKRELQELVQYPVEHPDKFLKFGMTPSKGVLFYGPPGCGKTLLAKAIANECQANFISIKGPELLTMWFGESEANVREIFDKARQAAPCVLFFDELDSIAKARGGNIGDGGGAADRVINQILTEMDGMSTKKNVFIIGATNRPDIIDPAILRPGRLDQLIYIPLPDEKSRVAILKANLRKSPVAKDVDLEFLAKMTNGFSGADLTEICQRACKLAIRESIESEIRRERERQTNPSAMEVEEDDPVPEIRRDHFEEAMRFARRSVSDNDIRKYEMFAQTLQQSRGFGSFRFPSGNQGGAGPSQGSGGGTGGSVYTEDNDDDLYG
# PfM18AAP inh = PfM18AAP enzyme inhibition; recombinant PfM18AAP, H-Glu-NHMec fluorogenic cleavage; AID 1822; actives 1.2% (n = 290,000); inhibition, % at 7.35 µM;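 active means inhibition above the campaign mean inhibition over all tested compounds plus 3 SD, cut at about 28% in these data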;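 further: 0% = plate median of test compound wells and 100% = 2 mM ZnCl2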
# p97 confirm = human p97 ATPase inhibition, confirmation | shares compounds with p97 inhibitor | recombinant p97 ATPase, Kinase-Glo ATP luminescence | inhibition, % at 8 µM | actives 44% (n = 760);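 active means percent inhibition of p97 ATPase above a set limit, the primary screen's mean plus 3 SD, cut at about 15% in these data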;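 further: 0% = DMSO wells and 100% = wells lacking p97 protein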
# NS3 helicase cf = confirmation of Hepatitis C virus NS3 helicase inhibitors; shares compounds with HCV NS3 hel inh; NS3 helicase DNA unwinding, Cy5 molecular beacon fluorescence; inhibition, % at 10.9 µM; actives 31% (n = 1,600); AID 1943;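 active means inhibition above the mean of all tested compounds plus 3 SD, cutoff set per campaign, cut at about 36% in these data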
# FID counter trip = displaces DNA intercalator in HCV helicase counter-screen | inhibition, % at 7.9 µM | DNA fluorescent intercalator displacement, fluorescence | actives 4% (n = 1,600) | shares compounds with HCV NS3 hel inh; in the data active means inhibition above about 37%;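 further: 0% = vehicle and 100% = reference compound; higher means more displacement of ethidium bromide from the DNA hairpin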
# * hit, by the source's call; . = no result shown.
SMILES,CHOP inh,HCV NS3 hel inh,CHOP UPR activ,XBP1 UPR activ,p97 inhibitor,PfM18AAP inh,p97 confirm,others
c1ccc(Cn2nnc3c(N4CCCCCC4)ncnc32)cc1,38.8,-0.3,0.5,1.4,19.7*,1.2,0.8,
CCOc1cc(C(=S)N2CCOCC2)ccc1OC(=O)c1cc(OC)c(OC)c(OC)c1,.,-8.9,2.8,-2.5,.,-6.4,.,
COc1ccc(Cl)cc1NC(=O)NC1CCCCC1,18.8,0.4,0.2,-3.0,2.9,-3.3,.,
O=C(CCN1C(=O)/C(=C/c2ccccc2Cl)SC1=S)Nc1ccccc1C(=O)O,.,31.9,-0.8,-3.3,.,-77.3,.,
CN(C)CCCn1c(N)c(C#N)c2nc3ccccc3nc21,11.2,11.9,-0.7,-0.7,31.7*,3.1,6.9,
O=C1C=C(c2ccc3ncccc3c2)C[C@@H](c2ccc3c(c2)OCO3)C1,.,.,0.8,2.4,.,.,.,
O=C(NCC1CCCO1)c1cc2ccccc2oc1=O (configuration not stated),-5.3,4.6,3.7,1.9,-2.6,-2.6,.,
CN=C(N)NC(=O)Nc1c(C)cccc1C,0.8,2.4,-1.8,1.2,14.9*,2.8,7.1,
CCOc1cc(-c2nc(-c3ccc(C)nc3OCC)no2)cc(OCC)c1OCC,4.2,-3.3,-0.8,1.0,-0.1,-0.7,.,
O=C1OC(=O)C2C1[C@@H]1CC[C@H]2O1 (some centres not stated),-2.4,11.4,-0.2,-4.1,15.7*,0.5,9.3,
Nc1c(C(=O)NCc2ccco2)c2nc3ccccc3nc2n1CCc1ccccc1,24.9,12.5,.,.,18.1*,17.9,7.2,
O=C(O)c1cc(N=Nc2c(O)ccc3ccccc23)cc(C(=O)O)c1,9.4,8.4,.,.,3.7,-4.7,.,
O=C(O)CSc1cc(NS(=O)(=O)c2cccc([N+](=O)[O-])c2)c2ccccc2c1O,-44.3,18.6,.,.,26.7*,-30.9,40.0*,
Cc1ccc(/C=C2/SC(=O)NC2=S)o1,28.5,52.8*,-1.8,-3.3,25.8*,26.3,14.8,NS3 helicase cf=38.0*;FID counter trip=17.1
Clc1ccc2c(NCc3ccccn3)ccnc2c1,.,-5.3,-1.0,-1.9,.,1.1,.,
CN(Cc1c(F)cccc1Cl)C(=O)c1ccc2ccccc2n1,.,-9.6,-0.4,-1.0,.,-3.3,.,
O=C1/C(=C/C=C/c2ccco2)SC(=S)N1NS(=O)(=O)c1ccccc1,-0.8,65.6*,0.5,-1.2,15.8*,26.1,14.5,NS3 helicase cf=72.9*;FID counter trip=16.6
COCCN1CCN(C(=O)c2cc(COc3ccc(Cl)cc3OC)on2)CC1,.,5.8,5.0,-0.2,.,-3.2,.,
NC(=O)c1sc2nc(-c3ccco3)ccc2c1N,26.7,73.5*,3.3,1.3,24.3*,12.8,5.4,NS3 helicase cf=-5.7;FID counter trip=-0.2
O=C1NC(=O)/C(=C/c2cccc(O)c2)N1,1.6,7.6,.,.,19.1*,8.1,14.1,
CCCn1c(=O)cc(N)n(-c2ccc(OC(F)(F)F)cc2)c1=O,.,3.0,0.3,0.1,.,7.8,.,
CCN(CC)C(=O)CSc1nc2ccccc2c(=O)n1-c1cccc(OC)c1,16.7,-2.7,2.0,1.1,-1.3,5.5,.,
C(=N\Nc1nncn1/N=C/c1ccco1)/c1ccco1,7.3,-3.5,1.1,-0.5,-3.9,11.7,.,
COc1cc(/C=C2/SC(=Nc3ccc(O)cc3)NC2=O)cc(OC)c1O,0.5,-4.0,0.6,11.2,26.0*,32.6*,20.1*,
O=C1/C(=C/c2ccc(F)cc2)CCC1C1CCCC1 (configuration not stated),51.7,-11.2,5.8,0.9,-4.1,-1.4,.,
SMILES,CHOP inh,HCV NS3 hel inh,CHOP UPR activ,XBP1 UPR activ,p97 inhibitor,PfM18AAP inh,p97 confirm,others
C=CCNC(=O)c1c[nH]c2ccc(S(=O)(=O)N(C)c3ccc(OCC)cc3)cc2c1=O,.,-14.8,0.2,-1.2,.,-4.2,.,
CC1(C)CC[C@]2(CO)[C@@H](O)C[C@]3(C)C(=CCC4[C@@]5(C)CC[C@H](O)C(C)(C)C5CC[C@]43C)[C@@H]2C1 (some centres not stated),.,.,4.8,-1.7,.,.,.,
CCOC(=O)c1c(-c2ccccc2)csc1NC(=O)CSc1ccccc1,11.4,-8.8,-1.1,-2.3,0.4,-1.1,.,
COc1cc(-c2nc3ccccc3nc2-c2ccc(O)c(OC)c2)ccc1O,.,-8.8,-0.3,-2.9,.,6.6,.,
O=C(Oc1cccc(Nc2ncnc3ccccc23)c1)c1ccccc1Cl,86.7*,-20.1,5.2,1.1,15.8*,-13.3,24.9*,
N=C1/C(=C/c2ccc(OCc3ccccc3F)cc2)C(=O)N=C2SC(CC(=O)N3CCOCC3)=NN12,.,45.5*,2.9,0.3,.,5.3,.,NS3 helicase cf=41.7*;FID counter trip=-6.3
CSc1nsc2nc(=O)c(/C=C3\C(C)=Nc4ccccc43)c(N)n12,11.0,11.6,.,.,21.0*,9.4,38.2*,
CC1=Nc2ccccc2/C1=C/c1sc(=S)n(-c2cccc(C(=O)O)c2)c1O,-8.3,-18.4,.,.,16.4*,11.4,34.6*,
Cc1[nH]c2ccccc2c1C(=O)COC(=O)CCS(=O)(=O)c1ccccc1Cl,-0.7,-14.8,2.0,-1.0,26.7*,4.3,30.0*,
O=C(Cc1cccc2ccccc12)N/N=C/c1ccncc1,15.2,3.5,1.1,-2.7,0.5,2.5,.,
CN(C(=O)c1ccc(NC(=O)C2CCCN(C(=O)OC(C)(C)C)C2)cc1)C1CCCC1 (configuration not stated),.,.,-0.2,-1.4,.,.,.,
C#CCOCCOCCOCCNc1nc(N2CCN(C(=O)C(Cc3ccc(O)cc3)n3cc(C(N)CC(C)C)nn3)CC2)nc(N2CCN(C(=O)C(Cc3cc4ccccc4[nH]3)n3cc(C(N)Cc4ccc(O)cc4)nn3)CC2)n1 (configuration not stated),-6.6,-63.3,2.2,-2.3,18.9*,0.6,19.8*,
O=C1NN(c2ccc(Cl)c(Cl)c2)C(=O)/C1=C/c1cccc(OC(=O)c2cccs2)c1,55.6,4.3,8.5,7.0,19.2*,-18.4,7.1,
COc1ccc(C2=NN(c3ccccc3)C(=O)/C2=C\c2ccc(O)c(OC)c2)cc1,25.5,7.4,0.7,7.4,34.8*,7.6,6.9,
C#CCOCCOCCOCCNc1nc(N2CCN(C(=O)[C@H]([C@@H](C)CC)n3cc([C@@H](N)Cc4ccc(O)cc4)nn3)CC2)nc(N2CCN(C(=O)[C@H]([C@@H](C)CC)n3cc([C@@H](N)CC(C)C)nn3)CC2)n1,-15.1,-62.0,-2.0,-3.0,18.4*,9.1,9.5,
